KCNK3 inh – human KCNK3 channel inhibition, primary screen; CHO-KCNK3 thallium flux, FluxOR fluorescence; active compounds read low; O14649; B-score at 10 µM; AID 602410; hit rate 0.84% among 340,000;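 active = B-score under library mean minus 4 SD, starting fluorescence ratio at most library mean plus 5 SD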;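 note: more negative B-score means stronger inhibition of thallium flux through KCNK3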
hERG rescue – compounds protecting human hERG from proarrhythmic drug block; hit rate 0.51% among 310,000; CHO-hERG, FluxOR thallium flux, dofetilide IC70 present; activation (rescue from dofetilide block), less the hit threshold, % at 10 µM; Q12809;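 active = activation above the mean of controls blocked by dofetilide plus 5 SD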;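 note: thallium influx through hERG after potassium depolarization seen as dye fluorescence rise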
KCNQ1 inh – inhibitors of human KCNQ1 potassium channel. CHO-K1 KCNQ1, FluxOR thallium flux fluorescence; active compounds read high. B-score at 10 µM. hit rate 1.3% among 310,000. AID 2642;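 active = compounds whose thallium flux B-score, printed positive for inhibition, exceeds three library SD while starting fluorescence stays within three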;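 note: channel opened by potassium depolarization with thallium stimulus after 20 min compound exposure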
KCNK9 inh – inhibitors of human KCNK9 two-pore domain potassium channel | Q9NPC2 | HEK293 KCNK9, FluxOR thallium flux fluorescence; active compounds read low | B-score at 10 µM | hit rate 1.2% among 310,000;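 active = ratio B-score over 3 SD below the library mean, with starting fluorescence within 5 SD of its mean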;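 note: negative B-score means less thallium flux so channel inhibition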
Target sequence (Q9NPC2 whole entry, looked up, the tested form may be a part): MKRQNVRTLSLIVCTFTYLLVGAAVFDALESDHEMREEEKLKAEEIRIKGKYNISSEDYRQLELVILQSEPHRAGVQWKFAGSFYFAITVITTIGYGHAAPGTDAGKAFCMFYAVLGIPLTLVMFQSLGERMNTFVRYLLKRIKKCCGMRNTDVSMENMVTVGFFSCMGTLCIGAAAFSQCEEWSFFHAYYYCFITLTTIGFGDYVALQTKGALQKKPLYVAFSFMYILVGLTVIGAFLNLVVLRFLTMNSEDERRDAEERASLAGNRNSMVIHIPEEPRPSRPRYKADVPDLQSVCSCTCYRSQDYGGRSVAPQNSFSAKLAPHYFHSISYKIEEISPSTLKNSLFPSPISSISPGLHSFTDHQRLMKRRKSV
Kir21 inh – Kir2.1 (mouse) channel inhibition. HEK293-Kir2.1, FluxOR thallium flux fluorescence; active compounds read low. hit rate 0.85% among 310,000. P35561. B-score at 10 µM;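 active = fluorescence ratio B-score at or below minus 3 SD of library scores, with starting-brightness B-score within 2 SD, cut at about -4.2 in these data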;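 note: channel flux triggered by added potassium and thallium sulfate stimulus; B-score of peak minus minimum fluorescence over baseline after thallium stimulus; more negative B-score means stronger Kir2.1 block with less thallium influx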
KCNQ1 pot – human KCNQ1 channel potentiation or activation; hit rate 0.35% among 310,000; CHO-K1 KCNQ1, thallium flux FluxOR fluorescence; active compounds read high; B-score at 10 µM; P51787;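 active = fluorescence ratio B-score, a plate-corrected score, at least three library SD, with initial intensity B-score within 5 SD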
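Test system: CHO-K1 cells stably expressing KCNQ1 / Medium: assay buffer / Also added: depolarizing K+/Tl+ stimulus, K2SO4 and Tl2SO4 each 12.5 mM in 5x stock / Incubation: 90 min dye loading and 20 min compound exposure, both at room temperature / Signal: thallium influx via FluxOR fluorescence, kinetic imaging / Evaluation: B score of baseline-normalized fluorescence ratio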
Active calls of the source: *. In the library only some 3.8% were active in any assay of this set; here they are far more common.

How did O=C(O)c1cc(-c2ccc(Cl)cc2)n(-c2cccc(Cl)c2)n1 do in these assays?
KCNK3 inh: inactive; hERG rescue: -4; KCNQ1 inh: inactive; KCNK9 inh: inactive; Kir21 inh: 2.5; KCNQ1 pot: inactive

What do the screens show for `CSc1nnc(C)c(=O)n1COC(=O)c1cc(Cl)ccc1[N+](=O)[O-]`?
KCNK3 inh: inactive; hERG rescue: -1; KCNQ1 inh: inactive; KCNK9 inh: inactive; Kir21 inh: 0.71; KCNQ1 pot: inactive

How did Cc1cc(C)c2nc(NC(=O)c3cc(C)on3)sc2c1 do in these assays?
KCNK3 inh: inactive; hERG rescue: -1; KCNQ1 inh: inactive; KCNK9 inh: inactive; Kir21 inh: 0.72; KCNQ1 pot: 24*

What do the screens show for `Cc1cc(C)c(C)c(S(=O)(=O)N2CCN(c3ncnc4ccccc34)CC2)c1C`?
KCNK3 inh: -10*

Results for COc1cc(OC)cc(C(=O)NC(=S)N(Cc2ccccc2)C(C)C)c1 ?
KCNK3 inh: inactive; hERG rescue: 17*; KCNQ1 inh: inactive; KCNK9 inh: inactive; Kir21 inh: 0.55; KCNQ1 pot: 27*

How did COc1ccc(CCNC(=O)C2CCC(C(C)(C)C)CC2)cc1OC (stereo not drawn) do in these assays?
KCNK3 inh: inactive; hERG rescue: -8; KCNQ1 inh: inactive; KCNK9 inh: inactive; Kir21 inh: -9.1*; KCNQ1 pot: inactive

How did Cc1ccc(NC(=O)COc2cccc(Oc3ccccc3)c2)cc1S(=O)(=O)N1CCOCC1 do in these assays?
KCNK3 inh: -8.8*

Results for CC(=O)c1ccc(N2C(=O)C3C(C2=O)C(C(=O)c2ccc(Cl)cc2)N2CCCC32)cc1 (stereo not drawn) ?
hERG rescue: -20; KCNQ1 inh: 8*; KCNK9 inh: inactive; Kir21 inh: -1.9; KCNQ1 pot: inactive

What do the screens show for `Cc1ccc(S(=O)(=O)NCCC(=O)OCC(=O)Nc2ccccc2Cl)cc1`?
KCNK3 inh: inactive; hERG rescue: -7; KCNQ1 inh: inactive; KCNK9 inh: inactive; Kir21 inh: -0.14; KCNQ1 pot: inactive

What do the screens show for `S=C(Nc1cccc(Cl)c1)NC1CC2CCCC(C1)N2C1CCCC1` (stereo not drawn)?
KCNK3 inh: inactive; hERG rescue: -12; KCNQ1 inh: inactive; KCNK9 inh: inactive; Kir21 inh: -0.37; KCNQ1 pot: inactive

How did Cc1cc(-c2csc3nc[nH]c(=S)c23)cc(C)c1C do in these assays?
KCNK3 inh: inactive; hERG rescue: 8.1*; KCNQ1 inh: inactive; KCNK9 inh: inactive; Kir21 inh: -0.48; KCNQ1 pot: 45*

How did O=C(Nc1ccc(C(F)(F)F)cc1)c1ccccc1 do in these assays?
KCNK3 inh: inactive

Results for Cc1c(C(=O)Nc2ccc3c(c2)OCCO3)sc2ncnc(N3CCCCC3C)c12 (stereo not drawn) ?
KCNK3 inh: inactive; hERG rescue: -16; KCNQ1 inh: inactive; KCNK9 inh: inactive; Kir21 inh: 0.73; KCNQ1 pot: inactive

Results for CCC(C)n1c(SCC(=O)Nc2cc(C)on2)nc2ccccc2c1=O (stereo not drawn) ?
KCNK3 inh: inactive; hERG rescue: -5; KCNQ1 inh: inactive; KCNK9 inh: inactive; Kir21 inh: 0.03; KCNQ1 pot: inactive

How did CCN(CC)CCCNC(=O)c1cn(CCOC)c(=O)c2c1c1ccccc1n2C do in these assays?
KCNK3 inh: inactive; hERG rescue: -6; KCNQ1 inh: inactive; KCNK9 inh: inactive; Kir21 inh: -0.35; KCNQ1 pot: inactive

What do the screens show for `COc1ccc(/C=C/C(=O)c2ccc(NC(=O)c3cccs3)cc2)cc1OC`?
KCNK3 inh: inactive; hERG rescue: 8.9*; KCNQ1 inh: inactive; KCNK9 inh: inactive; Kir21 inh: -1.4; KCNQ1 pot: inactive

How did C=CCSc1nnc(NC(=O)Cn2cnc3c2c(=O)n(C)c(=O)n3C)s1 do in these assays?
KCNK3 inh: inactive; hERG rescue: 10*; KCNQ1 inh: inactive; KCNK9 inh: inactive; Kir21 inh: -0.99; KCNQ1 pot: inactive

What do the screens show for `COC(=O)c1ccccc1-c1ccc(/C=N/Nc2nc(N3CCCC3)nc(N3CCCC3)n2)o1`?
KCNK3 inh: inactive; hERG rescue: -14; KCNQ1 inh: 6*; KCNK9 inh: inactive; Kir21 inh: 0.66; KCNQ1 pot: inactive

Source: PubChem BioAssay
